The text below walks through data of BindingDB's records for doi:10.1021/jm001079l (Umr 8525 Cnrs - Universit&#233, 2001).

Sequence of Trypanothione reductase (P28593 whole entry): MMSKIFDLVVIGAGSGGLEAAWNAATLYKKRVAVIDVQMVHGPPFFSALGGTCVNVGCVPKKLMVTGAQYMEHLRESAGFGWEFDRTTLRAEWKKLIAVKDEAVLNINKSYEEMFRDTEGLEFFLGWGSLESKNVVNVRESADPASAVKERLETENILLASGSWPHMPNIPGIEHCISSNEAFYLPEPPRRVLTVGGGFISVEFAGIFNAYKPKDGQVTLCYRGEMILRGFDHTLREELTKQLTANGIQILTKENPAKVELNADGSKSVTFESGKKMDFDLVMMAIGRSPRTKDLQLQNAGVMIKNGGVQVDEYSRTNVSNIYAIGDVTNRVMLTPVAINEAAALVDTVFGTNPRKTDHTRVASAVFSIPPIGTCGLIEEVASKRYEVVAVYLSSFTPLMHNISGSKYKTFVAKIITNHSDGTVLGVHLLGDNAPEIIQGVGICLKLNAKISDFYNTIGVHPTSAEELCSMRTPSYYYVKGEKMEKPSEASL

The test concerns the target Trypanothione reductase (Trypanosoma cruzi, UniProt P28593). As to the kind of experiment: Inhibitory activity against Trypanosoma cruzi trypanothione disulfide reductase, assay in presence of 57 uM T(S)2. The gist of the method:
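Assay contained 250 µM NADPH, 57 µM T(S)₂, inhibitor at 0.3–50 µM and 1% DMSO final. Started with enzyme; NADPH loss followed at 340 nm. IC50 in duplicate.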
For orientation: IC50 means the concentration needed to halve the response being measured. As to `CN1CCN(CCCNC(=O)CC=Cc2c(CCCC(=O)NCCCN3CCN(C)CC3)c(O)c3cccc(O)c3c2O)CC1` [4-(5-Hydroxy-3-{3-[3-(4-methyl-piperazin-1-yl)-propylcarbamoyl]-propyl}-1,4-dioxo-1,4-dihydro-naphthalen-2-yl)-N-[3-(4-methyl-piperazin-1-yl)-propyl]-butyramide], the IC50 was 11 µM.

For the compound `Cc1c(N=CCCN2CCN(C)CC2)c(O)c2ccccc2c1O` [2-Methyl-3-[3-(4-methyl-piperazin-1-yl)-propylamino]-[1,4]naphthoquinone], the concentration for half-maximal inhibition (IC50) was more than 57 µM.

For the compound `Cc1c(C=CCC(=O)O)c(O)c2c(O)cccc2c1O` [4-(8-Hydroxy-3-methyl-1,4-dioxo-1,4-dihydro-naphthalen-2-yl)-butyric acid], the IC50 was more than 50 µM.

In the case of `O=C(O)CCCC=Cc1c(CCCCCC(=O)O)c(O)c2ccccc2c1O` [6-[3-(5-Carboxy-pentyl)-1,4-dioxo-1,4-dihydro-naphthalen-2-yl]-hexanoic acid], the IC50 is more than 50 µM.

In the case of `Cc1c(C=CCNC(=O)OC(C)(C)C)c(O)c2c(O)cccc2c1O` [[3-(8-Hydroxy-3-methyl-1,4-dioxo-1,4-dihydro-naphthalen-2-yl)-propyl]-carbamic acid tert-butyl ester], the IC50 is more than 25 µM.

For the compound `Cc1c(N=CCCC=Nc2c(C)c(O)c3ccccc3c2O)c(O)c2ccccc2c1O` [2-methyl-3-[4-(3-methyl-1,4-dioxo-1,4-dihydro-2-naphthalenylamino)butylamino]-1,4-dihydro-1,4-naphthalenedione], the IC50 is more than 57 µM.

Regarding `Cc1c(C=CCC(=O)NCCCN2CCN(CCCNC(=O)CC=Cc3c(C)c(O)c4cccc(O)c4c3O)CC2)c(O)c2c(O)cccc2c1O` [4-(8-Hydroxy-3-methyl-1,4-dioxo-1,4-dihydro-naphthalen-2-yl)-N-[3-(4-{3-[4-(8-hydroxy-3-methyl-1,4-dioxo-1,4-dihydro-naphthalen-2-yl)-butyrylamino]-propyl}-piperazin-1-yl)-propyl]-butyramide], the IC50 came out at 2.3 µM.

Regarding `Cc1c(N=CCCNCCCCNCCCN)c(O)c2c(O)cccc2c1O`, the IC50 came to 28 µM.

As for `Cc1c(N=CCCN2CCN(C)CC2)c(O)c2c(O)cccc2c1O` [5-Hydroxy-2-methyl-3-[3-(4-methyl-piperazin-1-yl)-propylamino]-[1,4]naphthoquinone], the IC50 was more than 57 µM.

`CN1CCN(CCCNC(=O)C=Cc2c(CCC(=O)NCCCN3CCN(C)CC3)c(O)c3cccc(O)c3c2O)CC1` [3-(8-Hydroxy-3-{2-[3-(4-methyl-piperazin-1-yl)-propylcarbamoyl]-ethyl}-1,4-dioxo-1,4-dihydro-naphthalen-2-yl)-N-[3-(4-methyl-piperazin-1-yl)-propyl]-propionamide]: the IC50 is more than 50 µM.

Take `Cc1c(N=CCCCN)c(O)c2ccccc2c1O` [2-(4-Amino-butylamino)-3-methyl-[1,4]naphthoquinone]: the IC50 is more than 57 µM.

Take `Cc1c(C=CC(=O)NCCCCNCCCNC(=O)C=Cc2c(C)c(O)c3cccc(O)c3c2O)c(O)c2c(O)cccc2c1O` [3-(8-Hydroxy-3-methyl-1,4-dioxo-1,4-dihydro-naphthalen-2-yl)-N-(4-{3-[3-(8-hydroxy-3-methyl-1,4-dioxo-1,4-dihydro-naphthalen-2-yl)-propionylamino]-propylamino}-butyl)-propionamide]: the IC50 amounted to 2.9 µM.

On to `Cc1c(CC=NC(=O)OC(C)(C)C)c(O)c2ccccc2c1O` [[2-(3-Methyl-1,4-dioxo-1,4-dihydro-naphthalen-2-yl)-ethyl]-carbamic acid tert-butyl ester], for which the half-inhibitory concentration (IC50) was more than 50 µM.

For `Cc1c(C=CCC(=O)NCCCNCCCNC(=O)CC=Cc2c(C)c(O)c3ccccc3c2O)c(O)c2ccccc2c1O` [4-(3-Methyl-1,4-dioxo-1,4-dihydro-naphthalen-2-yl)-N-(3-{3-[4-(3-methyl-1,4-dioxo-1,4-dihydro-naphthalen-2-yl)-butyrylamino]-propylamino}-propyl)-butyramide], the IC50 amounted to 11 µM.

Turning to `Cc1c(CC=NC(=O)OC(C)(C)C)c(O)c2c(O)cccc2c1O` [[2-(8-Hydroxy-3-methyl-1,4-dioxo-1,4-dihydro-naphthalen-2-yl)-ethyl]-carbamic acid tert-butyl ester], the IC50 is more than 25 µM.

Consider `Cc1c(C=CC(=O)O)c(O)c2c(O)cccc2c1O` [3-(8-Hydroxy-3-methyl-1,4-dioxo-1,4-dihydro-naphthalen-2-yl)-propionic acid], for which the IC50 was more than 50 µM.

For `Cc1c(N=CCCNCCCCNCCCN)c(O)c2ccccc2c1O` [2-{3-[4-(3-Amino-propylamino)-butylamino]-propylamino}-3-methyl-[1,4]naphthoquinone], the IC50 was 28 µM.

With `Cc1c(N=CCCCN)c(O)c2c(O)cccc2c1O` [3-(4-Amino-butylamino)-5-hydroxy-2-methyl-[1,4]naphthoquinone], the 50% inhibitory concentration (IC50) was more than 57 µM.
